According to ChEMBL document CHEMBL1138216, “Design and synthesis of novel derivatives of the muscarinic agonist tetra(ethylene glycol)(3-methoxy-1,2,5-thiadiazol-4-yl) [3-(1-methyl-1,2,5,6-tetrahydropyrid-3-yl)-1,2,5-thiadiazol-4-yl] ether (CDD-0304): effects of structural modifications on the binding and activity at muscarinic receptor …” (J Med Chem, 2006):
Residue numbers refer to the chain shown, from its start. Activity calls are given as the source filed them. The calls are words filed in the database; no cut-off is given here.

Columns and labels:
[1] = molecular target: T1, Muscarinic acetylcholine receptor M3 (Homo sapiens, UniProt P20309); test: Agonist activity at human M3 receptor expressed in A9 L cells assessed as stimulation of phosphoinositide hydrolysis; type: functional, cell-based, L929
T1 sequence (P20309 whole entry): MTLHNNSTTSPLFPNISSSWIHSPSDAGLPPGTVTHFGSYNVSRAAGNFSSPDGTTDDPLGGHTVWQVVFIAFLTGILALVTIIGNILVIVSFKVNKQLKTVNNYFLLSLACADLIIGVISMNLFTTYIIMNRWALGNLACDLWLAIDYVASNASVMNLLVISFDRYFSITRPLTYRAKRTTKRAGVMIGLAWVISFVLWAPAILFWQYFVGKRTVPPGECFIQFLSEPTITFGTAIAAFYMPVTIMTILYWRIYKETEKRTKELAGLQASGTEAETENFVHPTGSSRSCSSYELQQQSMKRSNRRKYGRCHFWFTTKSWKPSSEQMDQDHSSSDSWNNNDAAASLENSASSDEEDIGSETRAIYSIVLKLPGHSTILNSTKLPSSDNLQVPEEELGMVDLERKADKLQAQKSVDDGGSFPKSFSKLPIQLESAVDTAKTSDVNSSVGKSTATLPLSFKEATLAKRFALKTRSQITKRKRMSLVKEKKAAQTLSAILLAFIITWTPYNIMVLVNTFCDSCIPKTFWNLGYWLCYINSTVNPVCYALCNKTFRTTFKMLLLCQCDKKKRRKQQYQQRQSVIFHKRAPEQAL

[2] = system: T2, Muscarinic acetylcholine receptor M1 (Homo sapiens), P11229 [E170K]; test: Agonist activity at human M1 receptor E170K mutant expressed in A9 L cells assessed as stimulation of phosphoinositide hydrolysis relative to carbachol; type: functional, cell-based; conditions: L929
T2 sequence (whole entry): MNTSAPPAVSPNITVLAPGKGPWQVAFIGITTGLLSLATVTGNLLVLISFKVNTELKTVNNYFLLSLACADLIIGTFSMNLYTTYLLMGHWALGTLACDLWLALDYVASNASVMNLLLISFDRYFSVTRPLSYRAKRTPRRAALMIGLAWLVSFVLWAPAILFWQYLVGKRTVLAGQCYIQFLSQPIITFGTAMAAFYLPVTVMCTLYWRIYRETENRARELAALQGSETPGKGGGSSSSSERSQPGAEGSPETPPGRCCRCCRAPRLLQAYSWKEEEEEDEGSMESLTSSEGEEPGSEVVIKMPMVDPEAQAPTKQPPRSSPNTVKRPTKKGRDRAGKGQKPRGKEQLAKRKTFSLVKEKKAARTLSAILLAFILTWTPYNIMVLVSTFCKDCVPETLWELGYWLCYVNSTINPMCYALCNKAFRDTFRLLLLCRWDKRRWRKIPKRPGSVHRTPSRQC
Procedure, shortened: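 A9 L cells stably expressing the receptor, seeded 24 h, labelled overnight with 10 µCi/mL [3H]inositol in inositol-free DMEM; ligands in HBSS with 10 mM LiCl, 20 mM HEPES, 37 °C, 1 h; formic acid extraction, inositol phosphates counted by SPA beads.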

[3] = molecular target: T3, Muscarinic acetylcholine receptor M2 (Homo sapiens) (UniProt P08172); test: Activity at human M2 receptor assessed as inhibition of forskolin-stimulated cAMP accumulation relative to carbachol; type: functional
T3 sequence (whole entry): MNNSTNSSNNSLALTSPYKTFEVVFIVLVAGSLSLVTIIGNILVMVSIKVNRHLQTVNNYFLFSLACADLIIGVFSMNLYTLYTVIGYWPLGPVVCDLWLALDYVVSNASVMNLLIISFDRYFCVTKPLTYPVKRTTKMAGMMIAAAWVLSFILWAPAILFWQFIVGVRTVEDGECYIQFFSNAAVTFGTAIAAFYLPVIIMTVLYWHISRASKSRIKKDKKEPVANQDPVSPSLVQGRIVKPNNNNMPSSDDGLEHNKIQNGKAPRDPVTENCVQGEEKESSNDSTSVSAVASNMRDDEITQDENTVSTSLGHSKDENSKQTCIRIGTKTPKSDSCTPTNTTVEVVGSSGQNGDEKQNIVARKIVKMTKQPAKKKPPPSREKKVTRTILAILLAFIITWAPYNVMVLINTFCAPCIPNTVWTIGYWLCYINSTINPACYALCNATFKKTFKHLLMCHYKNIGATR

Rattus norvegicus [4] = test: Antipsychotic activity in sc dosed Sprague-Dawley rat assessed as ability to reverse apomorphine effect on prepulse inhibition of the startle response; type: functional, organism-based
Procedure, shortened: (§1)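 Male Sprague-Dawley rats, 250-300 g, habituated a day before. Drug in water or saline sc (1 mL/kg) 25 min, apomorphine 1.0 mg/kg 5 min pre-test; muscarinic agonists 0.1-3 mg/kg. Session of 15 each pulse-alone (120 dB, 100 ms) and pulse preceded 200 ms by 20 ms prepulse 12 dB above 70 dB background; 12 rats/group; %PPI calculated.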

[5] = molecular target: T4, Muscarinic acetylcholine receptor M1 (Homo sapiens, UniProt P11229); test: Inhibition of [3H](R)-QNB binding to human M1 receptor expressed in A9 L cells; type: cell-based, A9L
T4 sequence (P11229 whole entry): T2 sequence (whole entry) with K170E

[6] = molecular target: Muscarinic acetylcholine receptor M1 (Homo sapiens, UniProt P11229, Q185E); type: functional, cell-based, L929
Muscarinic acetylcholine receptor M1 (Homo sapiens, UniProt P11229, Q185E), sequence (P11229 whole entry Q185E): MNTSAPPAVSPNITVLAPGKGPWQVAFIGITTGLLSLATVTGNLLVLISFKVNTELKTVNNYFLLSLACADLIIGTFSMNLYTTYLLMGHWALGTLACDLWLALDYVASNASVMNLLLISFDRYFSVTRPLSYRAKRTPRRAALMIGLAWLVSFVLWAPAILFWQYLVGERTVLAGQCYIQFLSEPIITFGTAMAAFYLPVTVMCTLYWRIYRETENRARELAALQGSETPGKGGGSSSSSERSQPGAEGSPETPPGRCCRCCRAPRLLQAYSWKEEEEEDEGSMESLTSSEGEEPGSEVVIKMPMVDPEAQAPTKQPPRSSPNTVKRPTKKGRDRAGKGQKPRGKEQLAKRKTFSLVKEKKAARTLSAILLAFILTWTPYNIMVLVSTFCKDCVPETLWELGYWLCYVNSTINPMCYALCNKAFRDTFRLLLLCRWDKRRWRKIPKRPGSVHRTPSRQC

[7] = molecular target: T1, Muscarinic acetylcholine receptor M3; test: Antagonist activity at human M3 receptor assessed as inhibition of carbachol […]; conditions: read-out: pA2 (converted)
[8] = molecular target: T5, Muscarinic acetylcholine receptor M1/M5 chimeric protein (Homo sapiens, UniProt P08912+P11229); test: Inhibition of [3H](R)-QNB binding to human M1/M5(o3) chimeric receptor expressed in A9 L cells; type: cell-based, A9L
T5 sequence (P11229 whole entry): T2 sequence (whole entry) with K170E
T5 sequence (P08912 whole entry): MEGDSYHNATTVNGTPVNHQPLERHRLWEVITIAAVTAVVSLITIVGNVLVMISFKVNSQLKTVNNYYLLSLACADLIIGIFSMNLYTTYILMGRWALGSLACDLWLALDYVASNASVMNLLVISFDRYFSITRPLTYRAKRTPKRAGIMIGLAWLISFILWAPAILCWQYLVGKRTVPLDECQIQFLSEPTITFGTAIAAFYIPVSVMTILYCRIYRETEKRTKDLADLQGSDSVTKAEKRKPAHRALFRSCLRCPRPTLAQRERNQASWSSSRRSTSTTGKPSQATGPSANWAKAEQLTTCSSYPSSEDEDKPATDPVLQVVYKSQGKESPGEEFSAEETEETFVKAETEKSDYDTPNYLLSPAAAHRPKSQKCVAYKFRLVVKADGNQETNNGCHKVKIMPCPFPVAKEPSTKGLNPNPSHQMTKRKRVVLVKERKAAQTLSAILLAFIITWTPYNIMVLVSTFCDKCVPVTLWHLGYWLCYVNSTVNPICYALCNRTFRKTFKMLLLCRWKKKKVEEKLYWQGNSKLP

[9] = molecular target: T5, Muscarinic acetylcholine receptor M1/M5 chimeric protein; test: Inhibition of [3H](R)-QNB binding to human M1/M5(o2o3) chimeric receptor expressed in A9 L cells; type: cell-based, A9L
[10] = molecular target: T5, Muscarinic acetylcholine receptor M1/M5 chimeric protein; test: Agonist activity at human M1/M5(o3) chimeric receptor expressed in A9 L cells assessed as stimulation of phosphoinositide hydrolysis; type: functional, cell-based, L929
Rattus norvegicus [11] = test: Antipsychotic activity in Sprague-Dawley rat assessed as ability to reverse apomorphine effect on prepulse inhibition of the startle response at 1 mg/kg, sc; type: functional, organism-based; parameters: dose 1 mg/kg; procedure, shortened: as §1
Rattus norvegicus [12] = test: Antipsychotic activity in Sprague-Dawley rat assessed as ability to reverse apomorphine effect on prepulse inhibition of the startle response at 3 mg/kg, sc; type: functional, organism-based; parameters: dose 3 mg/kg; procedure, shortened: as §1

EC50 [1]	Activity [3]	Structure (SMILES)	Smax [2]	Activity (Rattus norvegicus [4])	Ki [5]	EC50 [6]	Imax [3]	Kb [7]	Ki [8]	Ki [9]	EC50 [10]	Activity (Rattus norvegicus [11])	Activity (Rattus norvegicus [12])
25100 nM	inactive	CCCCCCOc1nsnc1C1=CCCN(C)C1 [XANOMELINE]	31%	inactive	–	–	–	–	–	–	–	–	–
–	–	COc1nsnc1OCCOCCOCCOCCOc1nsnc1C1=CCCN(C)C1	27%	–	50.1 nM	251 nM	120%	158 nM	126 nM	316 nM	100 nM	Active	Active
